Experimental data reported in ChEMBL document CHEMBL1135664, “Structure-activity relationships of 1-alkyl-5-(3,4-dichlorophenyl)- 5-[2-[(3-substituted)-1-azetidinyl]ethyl]-2-piperidones. 1. Selective antagonists of the neurokinin-2 receptor” (J Med Chem, 2002).

Assays:
Homo sapiens = species: Homo sapiens; experiment: In vitro microsomal stability in human liver microsomes (HLM); type: functional
Substance-K receptor = biological target: T1, Substance-K receptor (Oryctolagus cuniculus, UniProt P79218); experiment: Functional potency against Tachykinin receptor 2 (NK2) in rabbit pulmonary artery assay; details: read-out: pA2 (converted)
T1 sequence (P79218 whole entry): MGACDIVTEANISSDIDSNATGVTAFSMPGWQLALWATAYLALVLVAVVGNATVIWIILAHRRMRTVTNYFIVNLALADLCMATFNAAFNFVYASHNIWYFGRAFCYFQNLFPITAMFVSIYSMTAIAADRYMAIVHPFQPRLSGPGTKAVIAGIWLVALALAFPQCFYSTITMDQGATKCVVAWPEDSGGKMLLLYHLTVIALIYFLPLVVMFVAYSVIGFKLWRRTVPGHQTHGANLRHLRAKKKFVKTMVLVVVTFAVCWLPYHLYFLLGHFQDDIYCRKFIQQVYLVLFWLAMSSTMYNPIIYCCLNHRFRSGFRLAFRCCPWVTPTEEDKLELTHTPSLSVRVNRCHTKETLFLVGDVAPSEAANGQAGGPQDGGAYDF
Method in brief: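 Rabbit pulmonary artery preparation; antagonism of contractions evoked by the selective NK2 agonist [β-ala8]NKA(4–10); result expressed as pA2. Each determination n ≥ 2, every experiment run in triplicate.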

Kb (Substance-K receptor) [nM]	SMILES	half-life (Homo sapiens) [min]
2.51	O=C1CCC(CCN2CC(N3CCOCC3=O)C2)(c2ccc(Cl)c(Cl)c2)CN1Cc1ccccc1 (stereo not drawn)	–
0.631	O=C1CCC(CCN2CC(N3CC[S+]([O-])CC3)C2)(c2ccc(Cl)c(Cl)c2)CN1Cc1ccccc1 (stereo not drawn)	–
0.631	CS(=O)(=O)N1CCN(C2CN(CCC3(c4ccc(Cl)c(Cl)c4)CCC(=O)N(Cc4ccccc4)C3)C2)CC1 (stereo not drawn)	–
1.26	O=C1CCC(CCN2CC(N3CCS(=O)(=O)CC3)C2)(c2ccc(Cl)c(Cl)c2)CN1Cc1ccccc1 (stereo not drawn)	–
1.58	CC(=O)N1CCN(C2CN(CCC3(c4ccc(Cl)c(Cl)c4)CCC(=O)N(Cc4ccccc4)C3)C2)CC1 (stereo not drawn)	–
5.01	O=C1CCC(CCN2CC(N3CCNCC3)C2)(c2ccc(Cl)c(Cl)c2)CN1Cc1ccccc1 (stereo not drawn)	–
2	O=C1CCC(CCN2CC(N3CCCOCC3)C2)(c2ccc(Cl)c(Cl)c2)CN1Cc1ccccc1 (stereo not drawn)	–
2	O=C1CCC(CCN2CC(N3CCC(O)C3)C2)(c2ccc(Cl)c(Cl)c2)CN1Cc1ccccc1 (stereo not drawn)	–
0.501	O=C1CCC(CCN2CC(N3CCOCC3)C2)(c2ccc(Cl)c(Cl)c2)CN1Cc1ccccc1 (stereo not drawn)	70
2	O=C1CCC(CCN2CC(N3CCCC(O)C3)C2)(c2ccc(Cl)c(Cl)c2)CN1Cc1ccccc1 (stereo not drawn)	–
1	O=C1CCC(CCN2CC(N3CCSCC3)C2)(c2ccc(Cl)c(Cl)c2)CN1Cc1ccccc1 (stereo not drawn)	–
15.8	CN1CCN(C2CN(CCC3(c4ccc(Cl)c(Cl)c4)CCC(=O)N(Cc4ccccc4)C3)C2)CC1 (stereo not drawn)	–
0.0794	O=C1CCC(CCN2CC(N3CCC(O)CC3)C2)(c2ccc(Cl)c(Cl)c2)CN1Cc1ccccc1 (stereo not drawn)	–
0.501	Cc1ccccc1CN1CC(CCN2CC(N3CCOCC3)C2)(c2ccc(Cl)c(Cl)c2)CCC1=O (stereo not drawn)	–

The remaining lines, values behind:

SMILES	Kb (Substance-K receptor) [nM]	half-life (Homo sapiens) [min]
O=C1CCC(CCN2CC(N3CCOCC3)C2)(c2ccc(Cl)c(Cl)c2)CN1CC1CCCCC1 (stereo not drawn)	1.26	70
CCOC1CCN(C2CN(CCC3(c4ccc(Cl)c(Cl)c4)CCC(=O)N(CC4CC4)C3)C2)CC1 (stereo not drawn)	6.31	–
O=C1CCC(CCN2CC(N3CCC(O)CC3)C2)(c2ccc(Cl)c(Cl)c2)CN1CC1CC1 (stereo not drawn)	1.58	–
NS(=O)(=O)N1CCN(C2CN(CCC3(c4ccc(Cl)c(Cl)c4)CCC(=O)N(CC4CC4)C3)C2)CC1 (stereo not drawn)	1.26	> 120
Cc1ccc(CN2CC(CCN3CC(N4CCOCC4)C3)(c3ccc(Cl)c(Cl)c3)CCC2=O)cc1 (stereo not drawn)	6.31	–
CN(CCO)C1CN(CCC2(c3ccc(Cl)c(Cl)c3)CCC(=O)N(Cc3ccccc3)C2)C1 (stereo not drawn)	3.16	–
CC(=O)NC1CCN(C2CN(CCC3(c4ccc(Cl)c(Cl)c4)CCC(=O)N(CC4CC4)C3)C2)CC1 (stereo not drawn)	15.8	–
CS(=O)(=O)N1CCN(C2CN(CCC3(c4ccc(Cl)c(Cl)c4)CCC(=O)N(CC4CC4)C3)C2)CC1 (stereo not drawn)	3.16	< 10
CS(=O)(=O)NC1CCN(C2CN(CCC3(c4ccc(Cl)c(Cl)c4)CCC(=O)N(CC4CC4)C3)C2)CC1 (stereo not drawn)	10	–
NC(=O)N1CCN(C2CN(CCC3(c4ccc(Cl)c(Cl)c4)CCC(=O)N(CC4CC4)C3)C2)CC1 (stereo not drawn)	5.01	–
O=C(O)C1CCN(C2CN(CCC3(c4ccc(Cl)c(Cl)c4)CCC(=O)N(CC4CC4)C3)C2)CC1 (stereo not drawn)	0.398	–
O=C1CCC(CCN2CC(N3CCOC(c4ccccc4)C3)C2)(c2ccc(Cl)c(Cl)c2)CN1Cc1ccccc1 (stereo not drawn)	10	–
Cc1cccc(CN2CC(CCN3CC(N4CCOCC4)C3)(c3ccc(Cl)c(Cl)c3)CCC2=O)c1 (stereo not drawn)	2.51	–
O=C1CCC(CCN2CC(N3CCOCC3)C2)(c2ccc(Cl)c(Cl)c2)CN1 (stereo not drawn)	> 10000	–
O=C1CCC(CCN2CCC(O)(c3ccccc3)CC2)(c2ccc(Cl)c(Cl)c2)CN1Cc1ccccc1 (stereo not drawn)	1.26	30
O=C1CC[C@@](CCN2CC(N3CCOCC3)C2)(c2ccc(Cl)c(Cl)c2)CN1CC1CCCCC1	631	84
O=C1CCC(CCN2CC(N3CCOCC3)C2)(c2ccc(Cl)c(Cl)c2)CN1Cc1ccncc1 (stereo not drawn)	100	–
O=C1CCN(C2CN(CCC3(c4ccc(Cl)c(Cl)c4)CCC(=O)N(CC4CC4)C3)C2)CC1 (stereo not drawn)	1.26	–
O=C1CCC(CCN2CC(N3CCNCC3)C2)(c2ccc(Cl)c(Cl)c2)CN1CC1CC1 (stereo not drawn)	12.6	–
O=C1CCC(CCN2CC(N3CCOCC3)C2)(c2ccc(Cl)c(Cl)c2)CN1C1CCCCC1 (stereo not drawn)	0.126	< 10
O=C1CCC(CCN2CC(N3CCOCC3)C2)(c2ccc(Cl)c(Cl)c2)CN1CC1CC1 (stereo not drawn)	7.94	120
O=C1CC[C@](CCN2CC(N3CCOCC3)C2)(c2ccc(Cl)c(Cl)c2)CN1CC1CCCCC1	–	14
CC(=O)NC1(c2ccccc2)CCN(C2CN(CCC3(c4ccc(Cl)c(Cl)c4)CCC(=O)N(CC4CC4)C3)C2)CC1 (stereo not drawn)	3.16	–
CN(CC(CCN1CCC(O)(c2ccccc2)CC1)c1ccc(Cl)c(Cl)c1)C(=O)c1ccccc1 (stereo not drawn)	0.316	< 10
O=C1CCC(CCN2CC(N3CCOCC3)C2)(c2ccc(Cl)c(Cl)c2)CN1Cc1ccc(F)cc1 (stereo not drawn)	20	–
O=C1CCC(CCN2CC(N3C4CCC3CC(O)C4)C2)(c2ccc(Cl)c(Cl)c2)CN1Cc1ccccc1 (stereo not drawn)	0.631	–
NC1CCN(C2CN(CCC3(c4ccc(Cl)c(Cl)c4)CCC(=O)N(CC4CC4)C3)C2)CC1 (stereo not drawn)	2	30
CNS(=O)(=O)N1CCN(C2CN(CCC3(c4ccc(Cl)c(Cl)c4)CCC(=O)N(CC4CC4)C3)C2)CC1 (stereo not drawn)	3.16	–
CN(C)S(=O)(=O)N1CCN(C2CN(CCC3(c4ccc(Cl)c(Cl)c4)CCC(=O)N(CC4CC4)C3)C2)CC1 (stereo not drawn)	10	–
